EC50 and Ratio data for 19 compounds are collected here from ChEMBL document CHEMBL1136517, “Optimization of alpha-acylaminoketone ecdysone agonists for control of gene expression” (Bioorg Med Chem Lett, 2003).

By EC50 is commonly meant the concentration giving half of the maximal effect. Higher therefore signals lower potency in that assay.

For test [1], the target named is T1, Ecdysone receptor (Bombyx mori, UniProt P49881).
T1 sequence (P49881 whole entry): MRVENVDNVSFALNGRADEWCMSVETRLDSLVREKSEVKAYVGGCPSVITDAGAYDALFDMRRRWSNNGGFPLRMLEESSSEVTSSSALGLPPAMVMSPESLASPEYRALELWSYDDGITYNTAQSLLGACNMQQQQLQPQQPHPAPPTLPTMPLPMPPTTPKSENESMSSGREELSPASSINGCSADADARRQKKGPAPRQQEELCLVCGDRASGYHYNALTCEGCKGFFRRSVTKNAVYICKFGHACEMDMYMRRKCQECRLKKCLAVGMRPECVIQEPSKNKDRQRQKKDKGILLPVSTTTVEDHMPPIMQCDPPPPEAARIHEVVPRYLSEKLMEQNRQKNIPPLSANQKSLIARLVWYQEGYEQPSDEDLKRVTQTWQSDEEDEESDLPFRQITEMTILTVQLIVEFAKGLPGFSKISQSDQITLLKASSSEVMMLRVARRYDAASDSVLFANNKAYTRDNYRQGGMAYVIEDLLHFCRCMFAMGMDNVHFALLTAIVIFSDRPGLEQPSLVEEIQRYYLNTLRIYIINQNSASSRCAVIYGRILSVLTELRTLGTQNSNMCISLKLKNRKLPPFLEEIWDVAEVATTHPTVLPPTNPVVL
The test is described as follows: Dose affording 50% of maximum transactivation for ecdysone receptor from Bombyx mori (BmEcR) and a beta-galactosidase reporter gene in HEK293 cell-line. It counts as functional, cell-based. The essentials: (§1)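 HEK-293 clone Z3 stably expressing BmEcR with a β-galactosidase reporter, selected with G418 (450) and puromycin (100 ng/mL). Cells seeded at 2.5 × 10⁴ cells/mL and held 24 h at 37 °C in 5% CO₂. Ligands came from 10 mM DMSO stocks diluted […] in medium, with final DMSO 0.03%. Bioluminescent β-gal read at 48 h, room temperature. Fold induction is treated RLU over DMSO RLU. EC50 is the dose giving 50% of maximum transactivation. RMFI is maximum expression relative to that of the standard agonist control.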
On the technique in general: Reporter assays use an easily measured gene product as a stand-in for the process of interest.

The target of test [2] is T2, Ecdysone receptor (Bombyx mori) (UniProt P49881).
T2 sequence (whole entry): T1 sequence (P49881 whole entry)
The test is described as follows: Ratio of maximum level of gene expression (ecdysone receptor and beta-galactosidase receptor) of compound to maximum level of gene expression with GSTM-E expressed as RMFI. It counts as functional. An outline of the steps:
as §1

Test [3] concerns the target T3, Ecdysone receptor (Choristoneura fumiferana) (UniProt O77240).
T3 sequence (whole entry): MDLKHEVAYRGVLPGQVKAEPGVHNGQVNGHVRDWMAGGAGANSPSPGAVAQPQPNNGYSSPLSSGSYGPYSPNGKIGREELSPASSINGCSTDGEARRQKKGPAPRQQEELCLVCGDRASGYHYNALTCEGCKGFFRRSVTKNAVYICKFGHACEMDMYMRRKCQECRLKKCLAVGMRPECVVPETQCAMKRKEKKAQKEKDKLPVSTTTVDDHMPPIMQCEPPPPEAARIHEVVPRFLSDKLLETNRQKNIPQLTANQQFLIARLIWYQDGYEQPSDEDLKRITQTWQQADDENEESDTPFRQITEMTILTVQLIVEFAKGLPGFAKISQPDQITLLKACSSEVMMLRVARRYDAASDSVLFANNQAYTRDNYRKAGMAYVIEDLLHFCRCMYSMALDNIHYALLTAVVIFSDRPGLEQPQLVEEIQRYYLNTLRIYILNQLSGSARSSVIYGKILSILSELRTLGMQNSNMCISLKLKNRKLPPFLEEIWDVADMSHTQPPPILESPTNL
Put plainly: Ratio of maximum level of gene expression (ecdysone receptor and luciferase gene) of compound to maximum level of gene expression with GSTM-E expressed as RMFI. It counts as functional. An outline of the steps:
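CHO clone 27-63 stably carries GAL4 DBD–CfEcR(DEF) plus VP16–RXR/LmUSP chimera, selected with Zeocin. A GAL4-RE luciferase reporter was added and selected with hygromycin. Cells plated at 2.5 × 10⁴ cells/mL. DMSO ligand stocks diluted 300-fold, tested at 8 concentrations from 33 to 0.01. Luciferase measured 48 h after treatment. RMFI is maximum expression relative to that of the standard agonist control.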

Test [4] addresses T4, Ecdysone receptor (Choristoneura fumiferana, UniProt O77240).
T4 sequence (O77240 whole entry): T3 sequence (whole entry)
Put plainly: Dose affording 50% of maximum transactivation for ecdysone receptor from Choristoneura fumiferana (CfEcR) and a luciferase reporter gene in CHO cells. It counts as functional, cell-based. An outline of the steps:
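CHO cells stably carrying GAL4 DBD(1-147)-CfEcR(DEF) and VP16-bRXR-LmUSP chimera cassettes (Zeocin selection), plus GAL4 RE-luciferase reporter (clone 27-63, hygromycin). Cells plated at 2.5 × 10⁴ cells mL⁻¹. DMSO ligand stocks diluted 300-fold; 8 concentrations, 33 to 0.01. Luciferase read 48 h after treatment. Value is the dose giving 50% of maximum transactivation.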

Molecules are shown by their SMILES.

`COc1cccc(C(=O)NC2(C(=O)c3cc(C)cc(C)c3)CCCCCC2)c1C`: the EC50 on Ecdysone receptor [1] was 1610 nM; on Ecdysone receptor [4] it was 2.97 µM. Besides, the Ratio in test [2] stood at 0.69; in test [3], 0.88.

As for `COc1cccc(C(=O)NC2(C(=O)c3cc(C)cc(C)c3)CCCC2)c1C`, the EC50 at Ecdysone receptor [1] turned out to be 1870 nM; at Ecdysone receptor [4], 1.91 µM. Besides, the Ratio in test [2] was determined as 0.85; in test [3], 0.86.

For `COc1cccc(C(=O)NC2(C(=O)c3cc(C)cc(C)c3)CCOCC2)c1C`, the figures for the EC50 at Ecdysone receptor [1] and on Ecdysone receptor [4] were 10000 nM and 10 µM, respectively. For the same compound, the Ratio in test [2] came out at 0.18; in test [3], 0.96.

In the case of `COc1cccc(C(=O)NC2(C(=O)c3cc(C)cc(C)c3)CCC2)c1C`, the figures for the EC50 at Ecdysone receptor [1] and at Ecdysone receptor [4] were 8520 nM and 10 µM, respectively. The Ratio in test [2] was 0.69; in test [3] it was 0.89.

As to `CCc1c(C(=O)NC2(C(=O)c3cc(C)cc(C)c3)CCCCC2)ccc2c1OCCO2`, the values for the EC50 on Ecdysone receptor [1] and at Ecdysone receptor [4] were 740 nM and 0.39 µM, respectively. For the same compound, the Ratio in test [2] is 0.89; in test [3] it was 0.91.

Take `COc1cccc(C(=O)NC2(C(=O)c3cc(C)cc(C)c3)CC2)c1C`: the values for the EC50 on Ecdysone receptor [1] and on Ecdysone receptor [4] were 20400 nM and 33.3 µM, respectively. Also, the Ratio came to 0.22 in test [2] and 0.09 in test [3].

In the case of `COc1cccc(C(=O)NC2(C(=O)c3cc(C)cc(C)c3)CCCCC2)c1C`, the EC50 at Ecdysone receptor [1] turned out to be 1410 nM; on Ecdysone receptor [4], 1.11 µM. Further, the values for the Ratio in test [2] and in test [3] were 0.99 and 0.96, respectively.

Turning to `CCc1c(OC)cccc1C(=O)NN(C(=O)c1cc(C)cc(C)c1)C(C)(C)C`, the EC50 at Ecdysone receptor [1] stood at 250 nM; at Ecdysone receptor [4], 0.41 µM. The Ratio in test [2] and in test [3] was 1 in each case.

With `COc1ccccc1C(=O)C1(NC(=O)c2cccc(OC)c2C)CCCCC1`, the EC50 was determined as 980 nM at Ecdysone receptor [1] and 1.03 µM on Ecdysone receptor [4]. Moreover, the figures for the Ratio in test [2] and in test [3] were 0.84 and 0.71, respectively.

Turning to `CCc1c(OC)cccc1C(=O)NC1(C(=O)c2cc(C)cc(C)c2)CCCCC1`, the EC50 at Ecdysone receptor [1] turned out to be 1810 nM; at Ecdysone receptor [4], 1.25 µM. The Ratio in test [2] worked out at 0.85; in test [3] it was 0.89.

On Ecdysone receptor [1], `CCc1ccc(C(=O)NC2(C(=O)c3cc(C)cc(C)c3)CCCCC2)cc1` came in with an EC50 of 1510 nM. Further, in test [2], the Ratio came to 0.63.

Regarding `COc1cccc(C(=O)NN(C(=O)c2cc(C)cc(C)c2)C(C)(C)C)c1C` [METHOXYFENOZIDE], the EC50 on Ecdysone receptor [1] turned out to be 100 nM; on Ecdysone receptor [4], 0.28 µM. Further, the Ratio was determined as 1.03 in test [2] and 1.02 in test [3].

For the compound `COc1ccccc1C(=O)C1(NC(=O)c2cccc(OC)c2C)CCCCCC1`, the EC50 on Ecdysone receptor [1] worked out at 1940 nM; on Ecdysone receptor [4], 3.36 µM. Also, the Ratio in test [2] stood at 0.78; in test [3], 0.66.

On to `COc1cccc(C(=O)NC2(C(=O)c3cc(C)cc(C)c3)CCS(=O)(=O)CC2)c1C`, for which the EC50 was 15000 nM on Ecdysone receptor [1] and 30 µM at Ecdysone receptor [4]. Also, the results for the Ratio in test [2] and in test [3] were 0.1 and 0.04, respectively.

As to `COc1cccc(C(=O)NC(C)(C)C(=O)c2cc(C)cc(C)c2)c1C`, the EC50 on Ecdysone receptor [1] is 10000 nM; on Ecdysone receptor [4], 41.9 µM. Besides, the Ratio in test [2] amounted to 0.17; in test [3] it was 0.29.

Take `Cc1cc(C)cc(C(=O)C2(NC(=O)c3ccc4c(c3C)OCO4)CCCCC2)c1`: the figures for the EC50 at Ecdysone receptor [1] and at Ecdysone receptor [4] were 3680 nM and 3.22 µM, respectively. For the same compound, the Ratio in test [2] turned out to be 0.81; in test [3] it was 0.91.

For the compound `COc1cccc(C(=O)NC2(C(=O)c3cc(C)cc(C)c3)CCSCC2)c1C`, the results for the EC50 at Ecdysone receptor [1] and on Ecdysone receptor [4] were 1600 nM and 1.8 µM, respectively. The Ratio in test [2] worked out at 0.98; in test [3] it was 0.85.

Turning to `COc1ccccc1C(=O)C1(NC(=O)c2cccc(OC)c2C)CCCC1`, the EC50 at Ecdysone receptor [1] came to 5160 nM; on Ecdysone receptor [4] it was 6.61 µM. The Ratio in test [2] was found to be 0.7; in test [3], 0.67.

With `CCC(CC)(NC(=O)c1cccc(OC)c1C)C(=O)c1cc(C)cc(C)c1`, the EC50 on Ecdysone receptor [1] came out at 4530 nM; at Ecdysone receptor [4], 6.23 µM. Besides, the Ratio came to 0.61 in test [2] and 0.54 in test [3].
